Source: PubChem BioAssay (The Scripps Research Institute Molecular Screening Center)
The list is not random: actives were taken first. Their share in the collection is about 3%.
CHRM4 agonist: CHRM4 agonism in calcium assay; AID 624127; activation, % at 3 µM; 360,000 compounds, 0.14% hits; CHO-K1 hM4/Gqi5, Fluo-8 calcium fluorescence; vehicle 0%, full acetylcholine response 100%; P08173;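 active = activation above the run mean over all test wells plus 3 SD, cut at about 32% in these data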;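 also: peak over basal fluorescence ratio per well then scaled between controls; 0% = DMSO wells and 100% = acetylcholine at EC100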
Target sequence (P08173 whole entry, looked up): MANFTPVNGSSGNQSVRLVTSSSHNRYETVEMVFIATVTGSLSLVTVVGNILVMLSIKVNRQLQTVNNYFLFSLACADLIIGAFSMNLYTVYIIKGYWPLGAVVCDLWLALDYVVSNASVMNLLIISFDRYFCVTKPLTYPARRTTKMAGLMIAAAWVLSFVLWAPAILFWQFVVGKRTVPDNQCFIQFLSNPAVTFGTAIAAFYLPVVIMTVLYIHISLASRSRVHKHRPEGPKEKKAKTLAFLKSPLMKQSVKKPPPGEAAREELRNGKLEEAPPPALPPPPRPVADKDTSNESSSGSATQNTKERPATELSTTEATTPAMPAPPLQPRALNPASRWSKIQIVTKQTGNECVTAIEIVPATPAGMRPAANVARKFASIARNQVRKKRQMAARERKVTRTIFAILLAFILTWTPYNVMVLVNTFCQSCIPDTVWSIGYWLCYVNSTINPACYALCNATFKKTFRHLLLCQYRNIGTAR
CHRM4 PAM: potentiates acetylcholine response at human M4 receptor | P08173 | 360,000 compounds, 0.4% hits | CHO-K1 hM4/Gqi5, Fluo-8 calcium fluorescence, ACh EC20; 0% = ACh EC20, 100% = maximal ACh | activation, % at 3 µM;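 active = activation above its plate's cutoff, the mean activation of sample wells plus 3 SD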
TAAR1 ag: agonists of human TAAR1; Q96RJ0; CHO RD-HGA16 TAAR1, Fluo-8 calcium fluorescence; vehicle wells 0%, saturating PEA agonist 100%; activation, % at 3 µM; 360,000 compounds, 0.99% hits;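 active = activation above the mean activation of all test compounds in the run plus 3 SD, cut at about 38% in these data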
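Repeats: no replicates (n 1) | Material: CHO-derived RD-HGA16 cells with stable Gα16 and human TAAR1 | Technique: Kinetic Fluo-8 calcium fluorescence | Schedule: 17-24 h seeding, 75 min 37 °C dye, 30 min RT | Evaluation: % activation from peak over basal fluorescence ratio, DMSO-to-PEA scaled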
CHRM4 antagonist: antagonists of human muscarinic M4 receptor (CHRM4); P08173; CHO-hM4 cells, ACh EC80, Fluo-8 calcium fluorescence; inhibition, % at 3 µM; 360,000 compounds, 0.73% hits;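 active = inhibition above its plate's cutoff, the mean inhibition of sample wells plus 3 SD, cut at about 27% in these data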;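 also: 0% = acetylcholine EC80 with DMSO and 100% = DMSO without agonist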
TAAR1 antag: human TAAR1 antagonism; Q96RJ0; CHO RD-HGA16 TAAR1, Fluo-8 calcium fluorescence, antagonist; inhibition, % at 3 µM; 360,000 compounds, 1.5% hits; AID 624466;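 active = inhibition above a per-plate cutoff, the mean inhibition of test compounds on that plate plus 3 SD, cut at about 49% in these data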;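 also: 0% = DMSO plus EC80 beta-PEA response and 100% = DMSO alone without agonist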
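Test system: CHO RD-HGA16 cells bearing hTAAR1 | Reagent: β-PEA, EC80 | Compound dosing: 3 µM, single point | Schedule: Dye loading 75 min at 37 °C, then 30 min room temperature | Signal: Calcium fluorescence with Fluo-8 | Evaluation: Percent inhibition of PEA-evoked calcium signal, max/basal emission ratio | Control set: DMSO-only wells and EC80 β-PEA-stimulated wells | Repeats: Singlicate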
Starred values were filed as active, the others as inactive; . = not tested or not shown.

SMILES | CHRM4 agonist | CHRM4 PAM | TAAR1 ag | CHRM4 antagonist | TAAR1 antag
Fc1cccc2sc(Nc3nc4cc5c(cc4s3)OCO5)nc12 | 1.1 | 8.1 | 1.9 | -10.4 | 39.1
Cc1c(C(=O)NCCC2=CCCCC2)oc2ccc(S(=O)(=O)N3CCOCC3)cc12 | 16.1 | -14.4 | 40.2* | 13.9 | 59.6*
O=C(Nc1nc2c(Cl)ccc(Cl)c2s1)C1CC1 | 0.1 | 5.4 | 2.8 | 0.1 | -11.4
CCOc1cc(/C=N/NC(=O)c2cccc([N+](=O)[O-])c2)ccc1OS(=O)(=O)c1ccccc1 | 7.9 | -11.3 | 2.0 | 8.3 | 52.4*
COc1cc(NCc2ccccc2)c2ncn(Cc3ccccc3)c2c1 | 17.0 | 36.1* | 4.9 | -19.7 | -19.3
COc1ccc(CN(Cc2ccc(C(=O)O)cc2)C(=S)Nc2ccccc2C)cc1OC | 0.5 | 1.6 | 6.0 | 7.8 | 6.0
Cc1ccc(S(=O)(=O)N2CCC(N3CCN(C)CC3)CC2)cc1Cl | -1.4 | -19.7 | 2.5 | 27.6* | -0.2
COc1ccc(-c2cc(NC(=O)Cc3c(C)[nH]c4ccccc34)ccc2Nc2cccnc2)cc1OC | . | . | 2.0 | . | 22.7
Cc1ccc(S(=O)(=O)NCCC(=O)OCc2ccc([N+](=O)[O-])cc2)cc1C | 10.3 | -7.3 | 0.6 | 3.8 | 50.2*
CCNC(=O)C1(C)CCCN(Cc2cc(-c3ccccc3)n(C)n2)C1 (configuration not stated) | 1.1 | 8.5 | 1.1 | -16.1 | -11.5
Cc1cccc(Nc2ncccc2C(=O)NCc2cccs2)c1C | 6.4 | 18.6 | 37.6* | 37.7* | 28.9
O=C1c2cccc(OCC(=O)N3CCCc4ccccc43)c2CCN1Cc1ccc(F)cc1 | 15.6 | -12.6 | 17.0 | 7.1 | 55.6*
CCOC(=O)c1cc(C)sc1NC(=O)CN1CCN(C(=O)c2ccco2)CC1 | 5.9 | -1.4 | 41.6* | 10.1 | 34.5
Cc1noc(NS(=O)(=O)c2ccc(NC(=O)/C=C/c3ccc(Br)cc3)cc2)c1C | -0.4 | 15.6* | 8.6 | -6.2 | -16.3
CC(=O)Nc1cccc(-c2cc(NC(C)=O)c3ncc(-c4cccc(C(F)(F)F)c4)n3c2)c1 | 25.0 | -3.7 | 17.4 | 1.6 | 50.1*
COc1ccc(-c2cc(C(=O)Nc3ccc(C(N)=O)cc3)c3ccccc3n2)cc1OC | 11.0 | -11.0 | 11.6 | 9.2 | 53.8*
COc1ccc(C(=O)/C=C/C(=O)N(CC(=O)NC2CCCCC2)CC2CCCO2)c(O)c1 (configuration not stated) | 6.2 | -8.4 | 29.8 | 28.5* | 39.4
Cc1ccc(S(=O)(=O)N2C[C@H]3C(=O)C[C@@H](c4ccccc4)N(S(=O)(=O)c4ccc(Br)cc4)[C@H]3C[C@H]2c2ccccc2)cc1 | 1.4 | -6.1 | 3.3 | -9.0 | -27.4
CN(C)CCNC(=O)C(=O)NCC1OCCN1S(=O)(=O)c1cc(F)ccc1F (configuration not stated) | -0.3 | -6.2 | 2.8 | 16.7 | -12.3
O=C(NC(C(=O)N1CCCC1C(=O)NC1CCCC1)c1ccccc1)c1cccs1 (configuration not stated) | . | . | 2.0 | . | 0.9
CC(C)(C)c1ccc(OCc2ccc(C(=O)N/N=C/c3ccc(O)c(O)c3)cc2)cc1 | 21.8 | -17.0 | 16.3 | 23.3 | 53.0*
NNc1nc2c(Cl)ccc(Cl)c2s1 | 1.4 | -9.9 | 38.9* | 16.2 | 5.5
CC(=O)N1CC2([N+](=O)[O-])CN(C(C)=O)CC([N+](=O)[O-])(C1)C2(C)C | 0.3 | 19.6* | 4.6 | -1.9 | 6.5
COc1ccc(S(=O)(=O)N(C)C)cc1NC(=O)C1CCN(c2ncnc3sc(C)c(C)c23)CC1 | 7.8 | -5.4 | 11.1 | 4.7 | 21.6
Cc1cc(C(=O)Nc2c(C)n(C)n(-c3ccccc3)c2=O)c2ccccc2n1 | 0.5 | -1.2 | 6.8 | 8.9 | 0.5
SMILES | CHRM4 agonist | CHRM4 PAM | TAAR1 ag | CHRM4 antagonist | TAAR1 antag
COc1cccc(Nc2nnc(SCC(=O)Nc3sccc3C(N)=O)s2)c1 | 18.8 | -45.3 | 12.4 | 28.9* | 67.6*
CN1CCCCC(NC(=O)c2ccc(Cl)cc2Cl)C1=O (configuration not stated) | . | . | 0.3 | . | -3.4
COc1cc(/C=C/C(=O)OCC(=O)N(CC(C)C)c2c(N)n(Cc3ccccc3)c(=O)[nH]c2=O)ccc1O | 6.2 | 11.3 | 25.2 | -7.9 | 49.4*
Cc1ccc(Nc2nc(NCCO)c3ccccc3n2)cc1C | 9.3 | -5.9 | 38.8* | 0.0 | -11.3
CC(C)C[C@H]1COc2cc(N3CCCC3)ccc2S(=O)(=O)N1 | . | . | 1.9 | . | 4.8
CCn1cc(C(=O)NCCCN2CC(C)CC(C)C2)c(=O)c2cc(S(=O)(=O)N(C)C3CCCCC3)ccc21 (configuration not stated) | 0.2 | -14.1 | 0.5 | 33.3* | -38.8
Clc1ccc(Cn2ncc3c(NCc4ccco4)ncnc32)c(Cl)c1 | . | . | 11.5 | . | 53.3*
COc1cc([N+](=O)[O-])ccc1NC(=O)CCCOc1cccc(C)c1 | -0.6 | -6.5 | 1.1 | -6.2 | 105.7*
CN(C)c1cc2c(c(N(C)C)c1)C(=O)c1ccccc1C2=O | 4.4 | 19.8* | 1.0 | -11.8 | 4.1
C[C@H](CO)N1C[C@H](C)[C@@H](CN(C)S(=O)(=O)c2cccs2)Oc2ccc(NC(=O)Nc3ccc4c(c3)OCO4)cc2C1=O | 0.8 | -0.9 | 1.0 | 9.8 | 10.9
COc1cccc(CC(=O)Nc2nc(-c3ccc(F)c(F)c3)cs2)c1 | 6.6 | -10.4 | 3.9 | -8.2 | 52.1*
C[C@H]1CNCCN1c1ccc(N2CCS(=O)(=O)CC2)c(C#N)c1 | . | . | 0.8 | . | 6.7
CN1CCCC(CC2c3ccccc3Sc3ccccc32)C1 (configuration not stated) | 11.3 | -18.4 | 21.1 | 99.3* | 5.1
Nc1[nH]c2cc([N+](=O)[O-])ccc2c1-c1ccccn1 | 54.3* | -20.2 | 19.2 | 20.8 | 69.4*
NC(=O)c1ccsc1NC(=O)C1CCN(S(=O)(=O)c2cccs2)CC1 | 8.0 | 2.1 | 13.9 | 3.2 | 39.3
COCCn1c2nc(=O)n(-c3ccccc3)c(=O)c-2nc2ccccc21 | 65.2* | -12.2 | 58.9* | 17.3 | 19.7
N#Cc1ccccc1S(=O)(=O)N1CCN(C(=O)c2cc(=O)[nH]c3ccccc23)CC1 | 4.8 | -4.3 | 6.0 | 3.3 | 17.9
COC(=O)c1cc2c(c3c4ccccc4n(S(=O)(=O)c4ccccc4)c13)C(=O)N(Cc1ccc(C(F)(F)F)cc1)C2 | . | . | 0.1 | . | -20.2
Cc1cc(NC(=O)c2ccc(F)c(S(=O)(=O)N3CCCCC3)c2)no1 | -0.2 | -13.5 | 0.9 | 51.0* | -11.0
Cc1ccccc1OCC(=O)Nc1ccc(N2CCN(C(=O)c3ccco3)CC2)cc1 | 30.8 | -20.0 | 16.5 | 11.5 | 59.5*
C[C@@H]1CN([C@@H](C)CO)S(=O)(=O)c2ccc(Br)cc2O[C@@H]1CN(C)Cc1ccc2c(c1)OCO2 | . | . | 1.1 | . | 8.8
COc1ccc(CC(N)c2csc(NC(=O)Nc3ccc(OC)cc3)n2)cc1 (configuration not stated) | 7.6 | 0.8 | 24.6 | 9.1 | 25.9
